{
  "source": "PubChem BioAssay AID704",
  "about": "(The Scripps Research Institute Molecular Screening Center, 2007)",
  "note": "Out of some 97,000 compounds screened, about 770 (0.79%) were called active.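 The calls were made as follows: active = inhibition above the screen-wide mean plus 3 SD (cut at about 35% in these data); inactive = the rest.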 This excerpt belongs to a sample that is enriched for actives.",
  "data": [
    {"biological_target": "Protein Rev (Human immunodeficiency virus type 1 group M subtype B (isolate WMJ22)) (UniProt P05866)", "sequence (P05866 whole entry, looked up)": "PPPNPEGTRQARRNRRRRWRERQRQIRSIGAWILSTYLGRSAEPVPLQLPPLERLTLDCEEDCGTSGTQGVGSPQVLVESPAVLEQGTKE", "assay": "HIV-1 Rev-RRE binding inhibitors, primary screen, biochemical, FRET, protein-RNA interaction (AID 704)", "conditions": "Rev peptide-RRE RNA binding, at 8 µM, active compounds read high", "summary_of_the_method": "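Test system – labelled RRE RNA duplex and labelled Rev peptide · Reagent – labelled Rev peptide · Doses – one concentration, 8 µM nominal · Incubation – 5 + 15 min at 25 °C · Signal – FRET fluorescence readout · Read-out basis – % inhibition of FRET ratio versus controls · Control set – DMSO wells as 0% and neomycin B wells as 100% inhibition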", "values": [
      {"compound": "CC/S(CC1CC1(Cl)Cl)=N\\S(=O)(=O)c1ccc(C)cc1", "note": "(stereo unspecified)", "inhibition": "-0.12% (inactive)"},
      {"compound": "CC(C)c1ccc(C(=O)NCCCc2ccccc2)cc1", "inhibition": "16.8% (inactive)"},
      {"compound": "O=C(COc1ccc(/C=N/NS(=O)(=O)c2ccccc2)cc1)NCCc1ccccc1", "inhibition": "6.41% (inactive)"},
      {"compound": "COc1cccc(/C=N/NC(=O)c2cccc([N+](=O)[O-])c2)c1OS(=O)(=O)c1ccc(C)cc1", "inhibition": "11.5% (inactive)"},
      {"compound": "Cc1ccc(NC(=O)Nc2ccc3oc(C)nc3c2)cc1", "inhibition": "7.33% (inactive)"},
      {"compound": "CN(C)c1ccc(/C=C2\\NC(=S)N(Cc3ccccc3)C2=O)cc1", "inhibition": "136% [fluorescence artefact?] (active)"},
      {"compound": "Cc1cccn2c(=O)c(/C=C3\\SC(=S)N(CC(C)C)C3=O)c(NCCCOC(C)C)nc12", "inhibition": "73.4% (active)"},
      {"compound": "O=S(=O)(N1CCCCC1)N1CCNCC1", "inhibition": "0.92% (inactive)"},
      {"compound": "CN1/C(=C\\C=C2\\N=C(c3ccc(F)cc3)OC2=O)C(C)(C)c2ccccc21", "inhibition": "48.7% (active)"},
      {"compound": "CCOC(=O)N1CCN(c2c(NCCCN3CCCC(C)C3)c(=O)c2=O)CC1", "note": "(stereo unspecified)", "inhibition": "1.25% (inactive)"},
      {"compound": "Clc1ccc(-c2cc(COc3ccccc3)no2)cc1Cl", "inhibition": "17.6% (inactive)"},
      {"compound": "CCCNC(=O)CN(Cc1ccccc1F)S(=O)(=O)c1ccc(C)cc1", "inhibition": "8.11% (inactive)"},
      {"compound": "Clc1ccc(-n2nnnc2CN2CCCCC2)cc1Cl", "inhibition": "1.19% (inactive)"},
      {"compound": "Cc1nnc(NC(=O)Cn2c(=O)sc3ccccc32)s1", "inhibition": "2.18% (inactive)"},
      {"compound": "Cc1cc(=O)oc(C)c1C(=O)NCc1ccc(F)cc1", "inhibition": "8.7% (inactive)"},
      {"compound": "Cc1cc(OCCOc2cccc3cccnc23)c(C)cc1Cl", "inhibition": "17.3% (inactive)"},
      {"compound": "CC(C)C[C@@H](N)c1nnc(SCC(=O)c2ccc(Cl)cc2)o1", "inhibition": "6.78% (inactive)"},
      {"compound": "CCOC(=O)C1=C(CN2CCc3ccccc32)NC(=O)NC1c1ccc(Cl)cc1", "note": "(stereo unspecified)", "inhibition": "10.3% (inactive)"},
      {"compound": "CC(C)CCNC(=O)Cn1c(=O)oc2cc(S(=O)(=O)N3CC(C)CC(C)C3)ccc21", "note": "(stereo unspecified)", "inhibition": "4.77% (inactive)"},
      {"compound": "CCc1nnc(NC(=O)c2nc3nccc(C)n3n2)s1", "inhibition": "12.3% (inactive)"},
      {"compound": "COC(=O)C(C)n1cnc2c(nnn2-c2cccc(Cl)c2)c1=O", "note": "(stereo unspecified)", "inhibition": "3.58% (inactive)"},
      {"compound": "N#Cc1c(N)n(CCOC(=O)c2ccc(Cl)cc2)c2nc3ccccc3nc12", "inhibition": "7.97% (inactive)"},
      {"compound": "COc1cccc(C(=O)c2cc3ccc(O)cc3oc2=O)c1", "inhibition": "2.17% (inactive)"},
      {"compound": "Clc1ccc2c(c1)C1=C(C(c3ccncc3)O2)C(c2ccc(Br)cc2)n2ncnc2N1", "note": "(stereo unspecified)", "inhibition": "-1.15% (inactive)"},
      {"compound": "C=CCNc1cnn(-c2ccc(C)cc2)c(=O)c1Cl", "inhibition": "-1.57% (inactive)"},
      {"compound": "N#C/C(=C(/O)Cc1cccc2ccccc12)c1nc2ccccc2s1", "inhibition": "3.55% (inactive)"},
      {"compound": "Cc1c(C#N)c(NC(=O)c2ccccc2)n(Cc2ccccc2)c1C", "inhibition": "2.3% (inactive)"},
      {"compound": "CC(CO)N1CCS(=O)(=O)CC1", "note": "(stereo unspecified)", "inhibition": "4.13% (inactive)"},
      {"compound": "CCCCn1c(=S)[nH]c2cc(S(=O)(=O)N3CCCCC3)ccc21", "inhibition": "1.26% (inactive)"},
      {"compound": "O=c1cc(C(F)(F)F)[nH]c(=O)n1C1CCCCC1", "inhibition": "8.66% (inactive)"},
      {"compound": "Cc1ccc(Cc2cnc(NC(=O)/C(C#N)=C/c3ccc(-c4cccc([N+](=O)[O-])c4)o3)s2)cc1", "inhibition": "5.73% (inactive)"},
      {"compound": "CN(C)CCCn1c(N)c(C#N)c2nc(C#N)c(C#N)nc21", "inhibition": "44.4% (active)"},
      {"compound": "Oc1ccc(-c2onc3ccc(Cl)cc23)cc1", "inhibition": "47.9% (active)"},
      {"compound": "COCc1cc(C)nc2sc(C(=O)NC3CCCCC3)c(N)c12", "inhibition": "12.8% (inactive)"},
      {"compound": "Cc1nn(-c2ccccn2)c2c1C(c1ccncc1)C1=C(CC(C)(C)CC1=O)N2", "note": "(stereo unspecified)", "inhibition": "12.1% (inactive)"},
      {"compound": "Cc1cc(C)n(C(=O)CCNC(=O)c2ccccc2Cl)n1", "inhibition": "4.01% (inactive)"},
      {"compound": "O=C(CN1C(=O)NC2(CCCC2)C1=O)Nc1ccc(F)c(F)c1F", "inhibition": "6.86% (inactive)"},
      {"compound": "CCCCCCc1cc2cc(-c3nnc(-c4cccc(OC)c4)o3)c(=O)oc2cc1O", "inhibition": "126% [fluorescence artefact?] (active)"},
      {"compound": "CCOC(=O)c1cc(NC(=O)c2ccc(Cl)cc2)c(=O)oc1-c1ccccc1", "inhibition": "10.3% (inactive)"},
      {"compound": "O=C(/C=C/c1cc2c(cc1Br)OCO2)NCc1ccc(Cl)cc1", "inhibition": "7.84% (inactive)"},
      {"compound": "O=C1c2ccccc2C(=O)c2c1cccc2N1CCN(Cc2ccccc2)CC1", "inhibition": "10.8% (inactive)"},
      {"compound": "Cc1ccc2nc(Nc3ccccc3O)nc(-c3ccccc3)c2c1", "inhibition": "9.78% (inactive)"},
      {"compound": "COCCCNCC(=O)Nc1sc(C)c(C)c1C(=O)OC", "inhibition": "1.88% (inactive)"},
      {"compound": "CCOC(=O)c1cc2n(c1C)-c1ccccc1C2=O", "inhibition": "7.43% (inactive)"},
      {"compound": "OC(COc1ccc2c(c1)CCC2)CN1CCN(c2cccc(Cl)c2)CC1", "note": "(stereo unspecified)", "inhibition": "13.2% (inactive)"},
      {"compound": "CCOC(=O)N1CC=C2C(C#N)=C(N)C(C#N)(C#N)[C@H](c3cccs3)[C@H]2C1", "inhibition": "29.8% (inactive)"},
      {"compound": "CCOc1ccc2c(c1)C(c1ccc(C)cc1)=NNC(c1ccc(C)cc1)=N2", "inhibition": "-0.68% (inactive)"},
      {"compound": "CCOC(=O)c1cc(C#N)c(N2CCCCC2)nc1-c1ccccc1", "inhibition": "14.6% (inactive)"},
      {"compound": "COC(=O)C1=C(C)N=C2SC(C)C(=O)N2C1/C=C/c1ccccc1", "note": "(stereo unspecified)", "inhibition": "4.63% (inactive)"},
      {"compound": "CCc1nnc(NC(=O)c2cccs2)s1", "inhibition": "7.76% (inactive)"},
      {"compound": "CC(C)OCCCNc1nc2c(c(=O)n(Cc3ccccc3F)c(=O)n2C)n1C", "inhibition": "8.58% (inactive)"},
      {"compound": "Cc1cccc(N(CC(=O)Nc2ccc(-c3nc4ccc(C)cc4s3)cc2)S(C)(=O)=O)c1", "inhibition": "1.45% (inactive)"},
      {"compound": "COc1cc(N2CCCC2)c(OC)cc1/C=C(/C#N)c1cccc(Br)c1", "inhibition": "115% [fluorescence artefact?] (active)"},
      {"compound": "Cc1[nH]c2ccccc2c1C(=O)COC(=O)C(C)C", "inhibition": "2.32% (inactive)"},
      {"compound": "Cc1c(C(=O)OC(C)C)sc(NC(=O)c2cccnc2)c1C#N", "inhibition": "27.8% (inactive)"},
      {"compound": "Cc1noc(C)c1C(=O)OCC(=O)/C=C1\\N(C)c2ccccc2C1(C)C", "inhibition": "2.24% (inactive)"},
      {"compound": "O=C1COc2ccc(NC(=O)N3CCN(c4ccc(F)cc4)CC3)cc2N1", "inhibition": "5.12% (inactive)"},
      {"compound": "CCOC(=O)c1ccccc1NS(=O)(=O)c1ccc(OC)cc1", "inhibition": "17.8% (inactive)"},
      {"compound": "COc1ccc(-n2nnnc2SCc2nc(N)nc(N3CCOCC3)n2)cc1", "inhibition": "8.05% (inactive)"},
      {"compound": "COc1cc(C(=O)NC(=S)NCc2ccco2)cc(OC)c1OC", "inhibition": "-0.1% (inactive)"},
      {"compound": "CC(=O)Nc1ccc(OCC(O)CN2CCN(c3ccccc3Cl)CC2)cc1", "note": "(stereo unspecified)", "inhibition": "-0.14% (inactive)"}
    ]}
  ]
}
